Data reported in ChEMBL document CHEMBL1765020, “Synthesis and structure-affinity relationships of novel dibenzylideneacetone derivatives as probes for β-amyloid plaques” (J Med Chem, 2011).
Active and inactive are the calls of the source. No cut-off for these calls is given here.

What was measured:
Mus musculus [1] = organism: Mus musculus; assay: Binding affinity to amyloid beta (1 to 42) aggregate in APP/PS1 transgenic C57BL/6 mouse brain by Thioflavin S fluorescent staining assay; assay type: tissue-based; settings: C57BL6, tested as the 18F-labelled form
Method in brief: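 The same Tg mouse sections used for autoradiography were stained with thioflavin S to locate plaques. Fluorescence was viewed by microscope: excitation 400–440 nm, dichroic 455 nm, long-pass 470 nm.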

Mus musculus [2] = organism: Mus musculus; assay: Binding affinity to amyloid beta (1 to 42) aggregate in APP/PS1 transgenic C57BL/6 mouse brain after 1 hr by autoradiography; assay type: tissue-based; settings: C57BL6, tested as the 18F-labelled form
Method in brief: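 Paraffin brain sections from 12-month-old male C57BL6-APP/PS1 mice, with wild-type male C57BL6 controls, were deparaffinized through xylene and graded ethanol, then held 30 min in PBS (0.2 M, pH 7.4). Sections were incubated 1 h at room temperature with radiotracer (5 μCi/100 μL), washed 3 min in 40% ethanol, rinsed in water, dried and exposed to an imaging plate overnight.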

[3] = target: Amyloid-beta precursor protein (Homo sapiens) (UniProt P05067); assay: Binding affinity to amyloid beta (1 to 42) aggregate in Alzheimer disease patient brain by immunohistochemical staining using amyloid beta antibody; settings: tested as the 18F-labelled form
Chain of Amyloid-beta precursor protein (Homo sapiens) (P05067 whole entry): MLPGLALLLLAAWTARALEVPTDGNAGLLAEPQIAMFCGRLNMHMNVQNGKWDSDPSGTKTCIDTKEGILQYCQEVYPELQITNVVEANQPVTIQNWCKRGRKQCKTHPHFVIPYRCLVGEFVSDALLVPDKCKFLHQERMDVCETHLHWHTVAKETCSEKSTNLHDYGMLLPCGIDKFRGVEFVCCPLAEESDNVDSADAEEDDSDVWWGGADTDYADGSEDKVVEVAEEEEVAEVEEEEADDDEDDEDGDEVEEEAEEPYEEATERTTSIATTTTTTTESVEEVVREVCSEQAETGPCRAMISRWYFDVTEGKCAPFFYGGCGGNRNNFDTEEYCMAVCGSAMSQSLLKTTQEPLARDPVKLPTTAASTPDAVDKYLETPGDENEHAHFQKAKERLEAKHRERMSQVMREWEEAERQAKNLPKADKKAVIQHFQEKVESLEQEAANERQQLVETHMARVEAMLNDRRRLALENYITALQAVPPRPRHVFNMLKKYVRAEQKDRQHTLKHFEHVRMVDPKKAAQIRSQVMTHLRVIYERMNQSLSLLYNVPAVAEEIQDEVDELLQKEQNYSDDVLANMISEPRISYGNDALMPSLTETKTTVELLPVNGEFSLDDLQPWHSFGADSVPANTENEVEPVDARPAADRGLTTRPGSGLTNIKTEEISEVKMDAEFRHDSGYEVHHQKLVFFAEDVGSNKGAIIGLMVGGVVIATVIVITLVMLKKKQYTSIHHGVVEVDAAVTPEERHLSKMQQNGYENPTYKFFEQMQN
Method in brief: (§1)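 Plaque presence and location in the AD patient temporal-lobe sections were confirmed by immunohistochemistry with monoclonal anti-Aβ1-42 antibody BC05.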

[4] = Displacement of [125I]IMPY from amyloid beta (1 to 42) aggregate after 2 hrs by gamma counting
Method in brief: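 Competition binding in 1 mL PBS (0.2 M, pH 7.4). Aggregated Aβ1-42 fibrils (60 nM final) with [125I]IMPY and inhibitor at 10^-5 to 10^-10 M, added in ethanol. Nonspecific binding was defined with 1 μM IMPY. Incubated 2 h at 37 °C with shaking, then vacuum-filtered through glass fibre filters and the bound fraction gamma-counted. IC50 was converted to Ki by Cheng-Prusoff; triplicate, mean ± SD.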

[5] = target: Amyloid-beta precursor protein (Homo sapiens) (UniProt P05067); assay: Binding affinity to amyloid beta (1 to 42) aggregate in cortex of Alzheimer disease patient brain by autoradiography; settings: tested as the 125I-labelled form
Method in brief: (§2)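 Human postmortem temporal-lobe paraffin sections were used: AD patient and normal control (person). They were deparaffinized (xylene, graded ethanol), held 30 min in PBS 0.2 M pH 7.4, incubated 1 h at room temperature with radiotracer (5 μCi/100 μL), washed 3 min in 40% ethanol, rinsed, dried and exposed to an imaging plate overnight.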

[6] = target: Amyloid-beta precursor protein (Homo sapiens) (UniProt P05067); assay: Binding affinity to amyloid beta (1 to 42) aggregate in white matter of Alzheimer disease patient brain by immunohistochemical staining using amyloid beta antibody BC05; assay type: tissue-based; settings: tested as the 125I-labelled form; method in brief: as §1
[7] = target: Amyloid-beta precursor protein (Homo sapiens) (UniProt P05067); assay: Binding affinity to amyloid beta (1 to 42) aggregate in cortex of Alzheimer disease patient brain by immunohistochemical staining using amyloid beta antibody BC05; settings: tested as the 125I-labelled form; method in brief: as §1
[8] = target: Amyloid-beta precursor protein (Homo sapiens) (UniProt P05067); assay: Binding affinity to amyloid beta (1 to 42) aggregate in white matter of Alzheimer disease patient brain by autoradiography; assay type: tissue-based; settings: tested as the 125I-labelled form; method in brief: as §2

Row | Compound | Activity (Mus musculus [1]) | Activity (Mus musculus [2]) | Activity [3] | Ki [4] [nM] | Activity [5] | Activity [6] | Activity [7] | Activity [8]
1 | CNc1ccc(/C=C/C(=O)/C=C/c2ccc(OCCOCCOCCF)cc2)cc1 | Active | Active | Active | 8.6 |  |  |  | 
2 | CN(C)c1ccc(/C=C/C(=O)/C=C/c2ccc(I)cc2)cc1 |  |  |  | 0.9 | Active | Active | Active | Active
3 | CNc1ccc(/C=C/C(=O)/C=C/c2ccc(I)cc2)cc1 |  |  |  | 2.8 | Active | Active | Active | Active
